# Measured values gathered from unrelated publications.
# Lines come from different studies, so protocols differ.
# Target: Ephrin type-A receptor 1 (EPHA1, Homo sapiens, UniProt P21709)
# Sequence (P21709 26-976, as in one of the studies): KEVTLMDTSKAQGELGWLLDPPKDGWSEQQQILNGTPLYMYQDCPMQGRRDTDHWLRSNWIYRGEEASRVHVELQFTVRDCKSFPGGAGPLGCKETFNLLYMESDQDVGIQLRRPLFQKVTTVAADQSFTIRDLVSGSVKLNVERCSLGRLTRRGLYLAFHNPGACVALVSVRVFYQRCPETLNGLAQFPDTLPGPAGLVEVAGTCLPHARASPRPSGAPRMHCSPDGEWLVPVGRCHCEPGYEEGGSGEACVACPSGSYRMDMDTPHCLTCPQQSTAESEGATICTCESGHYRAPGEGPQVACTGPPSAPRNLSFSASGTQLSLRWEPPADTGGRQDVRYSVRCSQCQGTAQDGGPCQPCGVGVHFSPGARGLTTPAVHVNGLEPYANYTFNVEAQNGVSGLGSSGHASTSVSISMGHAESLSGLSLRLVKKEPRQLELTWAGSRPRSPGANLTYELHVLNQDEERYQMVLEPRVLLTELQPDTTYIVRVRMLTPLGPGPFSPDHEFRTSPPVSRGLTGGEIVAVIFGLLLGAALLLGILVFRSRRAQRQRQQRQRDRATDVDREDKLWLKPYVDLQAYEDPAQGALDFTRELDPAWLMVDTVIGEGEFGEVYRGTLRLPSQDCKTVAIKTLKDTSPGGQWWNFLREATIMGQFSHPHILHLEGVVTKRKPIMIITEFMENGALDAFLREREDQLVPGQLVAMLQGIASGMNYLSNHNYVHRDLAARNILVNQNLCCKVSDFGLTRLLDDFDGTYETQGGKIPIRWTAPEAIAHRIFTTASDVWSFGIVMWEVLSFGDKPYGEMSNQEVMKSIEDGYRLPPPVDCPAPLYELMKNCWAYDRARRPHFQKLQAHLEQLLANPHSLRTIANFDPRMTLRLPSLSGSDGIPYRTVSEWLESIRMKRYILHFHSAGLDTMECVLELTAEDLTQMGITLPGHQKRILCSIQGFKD
Compound,test,setting,measurement,result
COc1ccc2oc(-c3ccc4nc(N)oc4c3)c/c(=N\c3ccccc3NC(=O)CCN)c2c1,binding,1 µM,remaining binding,101%
CC(C)S(=O)(=O)c1ccc2nccc(Nc3ccc4sc(C5CCCC5)nc4c3)c2c1,"enzyme activity, inhibitor",1 µM,activity vs control,100%
CC#CC(=O)N1CCC[C@H]1c1nc(-c2ccc(C(=O)Nc3ccccn3)cc2)c2c(N)nccn12,"enzyme activity, inhibitor",1 µM,inhibition,25%
Cc1ccc(NC(=O)c2ccnc(C(F)(F)F)c2)cc1-c1cc(OCCO)nc(N2CCOCC2)c1,"binding, competition with immobilised ligand",1 µM,remaining binding,83%
CCCCC(=O)Nc1ccc(-c2ccc3ncn(CCC)c(=O)c3c2)cn1,"binding, competition with immobilised ligand",0.5 µM,remaining binding,80%
C=CC(=O)N1CCC([C@@H]2CCNc3c(C(N)=O)c(-c4ccc(Oc5ccccc5)cc4)nn32)CC1,cell-free assay,1 µM,inhibition,25%
C1=C/COCc2cc(ccc2OCCN2CCCC2)Nc2nccc(n2)-c2cccc(c2)COC/1,binding,0.1 µM,remaining binding,93%
CN1CCN(C(=O)c2ccc(NC(=O)Nc3ccc(N(C)c4ccnc(Nc5ccc(CS(C)(=O)=O)cc5)n4)cc3)cc2)CC1,"binding, competition with immobilised ligand",1 µM,remaining binding,56%
